As a reminder, the IC50 is the concentration needed to halve the response being measured.

For eleven compounds, IC12 and IC50 results are on record in ChEMBL document CHEMBL1144065, “Synthesis of furanonaphthoquinones with hydroxyamino side chains” (J Nat Prod, 1999).

Test [1] has as its system Saccharomyces cerevisiae. The test is described as follows: Growth inhibition of Yeast expressing rad52.top1 mutant by yeast bioassay. It is filed as functional. In a few lines:
(§1)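 Agar diffusion assay: 100 µL wells cut in an agar layer overlaid with the repair-deficient yeast strain (∆rad52, or ∆rad52∆top1). IC12 in µg/mL is the concentration giving a 12 mm inhibition zone around the well.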

Test [2] has as its system Saccharomyces cerevisiae. Put plainly: Growth inhibition of Yeast expressing rad52 mutant by yeast bioassay. It is filed as functional. In a few lines:
as §1

A short description of test [3]: Cytotoxicity against rat H4IIE cells by XTT assay. It is filed as functional, cell-based. In a few lines: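 H4IIE rat hepatoma cells in culture; growth read out with the XTT protocol. IC50 in µM is the concentration giving 50% growth inhibition. Active compounds were run in two separate assays, and both values are reported.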
The test system of test [4] is Vero. The test is described as follows: Cytotoxicity against african green monkey Vero cells. In kind it is cell-based. The settings on record: Chlorocebus sabaeus.

As for `COc1cc(OC)c2c(c1)C(=O)c1occc1C2=O`, the IC12 in test [1] is 125 µg/mL; in test [2], over 8000 µg/mL. In test [3], this compound showed an IC50 of 5 µM.

In the case of `COc1ccc2cn(C(C)(CO)CO)c3c2c1C(=O)c1ccoc1-3`, the IC12 in test [1] and in test [2] was over 500 µg/mL each time. Further, the IC50 in test [3] was over 20 µM.

As for `O=C1c2ccccc2C(=O)c2oc(CNCC(O)CO)cc21` (configuration not stated), the IC12 in test [1] is 220 µg/mL; in test [2] it was over 500 µg/mL. Half-maximal inhibition in test [3] (IC50) required 2 µM.

In the case of `CC(CO)(CO)NCc1cc2c(o1)C(=O)c1ccccc1C2=O`, the IC12 in test [1] is 240 µg/mL; in test [2], over 500 µg/mL. Besides, the midpoint of inhibition in test [3], the IC50, lay at 2 µM.

`CC(O)c1cc2c(o1)C(=O)c1ccccc1C2=O` (configuration not stated) had an IC12 in test [2] of 14 µg/mL. In test [4], this compound came in with an IC50 of 15.3 µM.

With `COc1cccc2c1C(=O)c1ccoc1C2=O`, the figures for the IC12 in test [1] and in test [2] were 44 µg/mL and 152 µg/mL, respectively. The compound further returned an IC50 in test [3] of 7 µM.

As to `CCC(CO)(CO)NCc1cc2c(o1)C(=O)c1ccccc1C2=O`, the IC12 in test [1] and in test [2] was over 500 µg/mL in each case. Besides, inhibition in test [3] was half-maximal at 5 µM (IC50).

Take `O=Cc1cc2c(o1)C(=O)c1ccccc1C2=O`: the figures for the IC12 in test [1] and in test [2] were 44 µg/mL and 160 µg/mL, respectively. The compound further yielded an IC50 in test [3] of 2 µM.

As for `CC(C)(CO)NCc1cc2c(o1)C(=O)c1ccccc1C2=O`, the values for the IC12 in test [1] and in test [2] were 210 µg/mL and over 500 µg/mL, respectively. In addition, the IC50 in test [3] was determined as 4 µM.

On to `O=C1c2ccccc2C(=O)c2oc(CNC(CO)(CO)CO)cc21`, for which the IC12 in test [1] was over 250 µg/mL; in test [2] it was over 500 µg/mL. For the same compound, the IC50 in test [3] was over 20 µM.

In the case of `O=C1c2ccccc2C(=O)c2occc21`, the results for the IC12 in test [1] and in test [2] were 17 µg/mL and 83 µg/mL, respectively. The compound further returned an IC50 in test [3] of 5 µM.
